Test results: publication PMC8327296 (Journal of medicinal chemistry, 2018)

Legend:
recombinant A2BR (human) = biological target: T1, recombinant A2BR (human) (Homo sapiens, UniProt P29275); experiment: Competition radioligand binding, human A2BR
T1 sequence (P29275 1-332): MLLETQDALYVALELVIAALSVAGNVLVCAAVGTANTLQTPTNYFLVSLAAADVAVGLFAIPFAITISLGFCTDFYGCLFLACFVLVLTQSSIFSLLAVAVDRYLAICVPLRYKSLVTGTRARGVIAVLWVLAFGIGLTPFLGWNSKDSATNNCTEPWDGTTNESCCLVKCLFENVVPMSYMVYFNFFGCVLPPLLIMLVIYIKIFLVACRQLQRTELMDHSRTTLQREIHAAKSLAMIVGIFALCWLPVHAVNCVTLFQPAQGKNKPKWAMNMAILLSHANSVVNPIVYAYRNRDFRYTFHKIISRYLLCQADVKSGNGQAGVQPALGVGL
Summary of the method: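 Adenosine deaminase-treated membranes (3 units/mL, 30 min, 37 °C) of HEK293 cells carrying recombinant human A2BR. […] Nonspecific binding with 100 μM XAC. GF/B filtration, scintillation counting. Ki via Cheng–Prusoff, mean ± SEM of 2–4 experiments in duplicate.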

recombinant A2AR (human) = recombinant A2AR (human) (Homo sapiens, UniProt P29274); experiment: Competition radioligand binding, human A2AR; conditions: for inhibition at 1 µM: read-out: % inhib., A2A
Chain of recombinant A2AR (human) (P29274 whole entry): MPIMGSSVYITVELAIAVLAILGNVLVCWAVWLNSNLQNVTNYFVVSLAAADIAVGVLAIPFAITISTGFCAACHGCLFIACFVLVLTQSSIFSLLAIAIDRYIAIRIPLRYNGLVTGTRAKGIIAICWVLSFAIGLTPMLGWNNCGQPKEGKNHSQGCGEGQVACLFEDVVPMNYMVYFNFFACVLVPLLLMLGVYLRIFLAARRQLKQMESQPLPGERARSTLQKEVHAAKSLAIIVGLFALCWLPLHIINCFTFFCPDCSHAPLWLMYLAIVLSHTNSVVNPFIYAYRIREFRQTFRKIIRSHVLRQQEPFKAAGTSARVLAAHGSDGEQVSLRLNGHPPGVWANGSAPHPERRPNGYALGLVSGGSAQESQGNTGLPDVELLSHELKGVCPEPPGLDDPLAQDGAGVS
Summary of the method: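 Human A2AR expressed in HEK293 cells; membranes treated with adenosine deaminase 3 units/mL for 30 min at 37 °C. […] Nonspecific binding with 10 μM XAC. Filtration on GF/B, scintillation counting. Ki by Cheng–Prusoff, mean ± SEM of 2–4 experiments in duplicate.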

recombinant A3R (human) = biological target: T2, recombinant A3R (human) (Homo sapiens, UniProt P0DMS8); experiment: Competition radioligand binding, human A3R; conditions: for inhibition at 1 µM: read-out: % inhib., A3
T2 sequence (P0DMS8 1-318): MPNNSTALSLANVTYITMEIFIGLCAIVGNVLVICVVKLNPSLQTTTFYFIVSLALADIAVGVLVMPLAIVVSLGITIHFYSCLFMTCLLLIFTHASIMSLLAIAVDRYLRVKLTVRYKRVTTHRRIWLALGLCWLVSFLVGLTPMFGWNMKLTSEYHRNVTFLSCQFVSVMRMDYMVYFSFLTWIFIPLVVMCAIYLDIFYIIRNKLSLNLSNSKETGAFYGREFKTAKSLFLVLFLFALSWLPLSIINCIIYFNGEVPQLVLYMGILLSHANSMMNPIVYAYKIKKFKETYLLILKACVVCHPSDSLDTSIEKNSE

A1R [1] = biological target: T3, A1R (Homo sapiens, UniProt P30542); experiment: Competition radioligand binding, human A1R
T3 sequence (P30542 1-326): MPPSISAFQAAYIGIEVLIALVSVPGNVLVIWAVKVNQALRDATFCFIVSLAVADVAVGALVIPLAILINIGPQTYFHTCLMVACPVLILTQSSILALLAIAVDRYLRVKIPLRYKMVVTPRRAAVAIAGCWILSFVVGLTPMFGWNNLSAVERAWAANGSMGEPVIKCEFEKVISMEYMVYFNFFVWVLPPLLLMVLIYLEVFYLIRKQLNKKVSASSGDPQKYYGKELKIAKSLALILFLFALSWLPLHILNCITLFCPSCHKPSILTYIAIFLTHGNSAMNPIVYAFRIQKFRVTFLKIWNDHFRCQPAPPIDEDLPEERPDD
Summary of the method: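 Membranes from HEK293 cells expressing recombinant human A1R (DMEM, 10% FBS, 37 °C, 5% CO2), treated with adenosine deaminase 3 units/mL for 30 min at 37 °C. 20 μg protein per tube incubated 60 min at 25 °C in 50 mM Tris·HCl with 10 mM MgCl2, 0.5 nM [3H]8-cyclopentyl-1,3-dipropylxanthine and varied test compound. Nonspecific binding defined with 10 μM XAC. Bound ligand collected on GF/B filters and counted by scintillation. Ki by Cheng–Prusoff; mean ± SEM of 2–4 experiments in duplicate.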

A1R [2] = biological target: T3, A1R; experiment: cAMP accumulation assay; assay type: cell-based; conditions: for Emax: HEK293, read-out: A1 functional efficacy (Emax %)
Summary of the method: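 HEK293 cells expressing A1R seeded at 1,000 cells/well on poly-D-lysine and kept overnight at 37 °C. Preincubated 30 min at 37 °C with adenosine deaminase 3 units/ml, rolipram 10 μM and the A2B antagonist PSB603 1 μM. Agonist applied 20 min, then forskolin 10 μM for 15 min at 37 °C. Cells lysed in 0.3% Tween-20 and cAMP measured by AlphaScreen. Emax relative to a reference agonist set at 100%.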

[3] = biological target: A2AR, rat brain membranes (striatum) (Rattus norvegicus, UniProt P30543); experiment: Competition radioligand binding, rat brain homogenates
Chain of A2AR, rat brain membranes (striatum) (P30543 whole entry): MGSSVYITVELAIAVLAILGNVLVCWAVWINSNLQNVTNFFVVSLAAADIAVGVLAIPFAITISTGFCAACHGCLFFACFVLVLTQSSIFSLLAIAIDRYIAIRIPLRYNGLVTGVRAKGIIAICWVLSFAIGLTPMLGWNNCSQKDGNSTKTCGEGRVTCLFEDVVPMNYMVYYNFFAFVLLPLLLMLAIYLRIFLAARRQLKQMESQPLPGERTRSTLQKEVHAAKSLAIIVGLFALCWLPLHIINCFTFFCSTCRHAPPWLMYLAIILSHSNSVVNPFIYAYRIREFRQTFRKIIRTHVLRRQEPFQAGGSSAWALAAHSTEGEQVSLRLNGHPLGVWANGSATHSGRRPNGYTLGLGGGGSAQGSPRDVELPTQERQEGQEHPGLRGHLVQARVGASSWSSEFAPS
Summary of the method: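 Rat striatum homogenate incubated 60 min at 25 °C in 50 mM Tris·HCl/10 mM MgCl2 with 0.8 nM [3H]ZM241385 and varied test compound. Nonspecific binding defined with 10 μM XAC. GF/B filtration with 3 ice-cold washes, then scintillation counting. Ki from IC50 by Cheng–Prusoff; mean ± SEM of 2–4 experiments in duplicate.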

[4] = biological target: T4, A1R, rat brain membranes (forebrain) (Rattus norvegicus, UniProt P25099); experiment: Competition radioligand binding, rat brain homogenates
T4 sequence (P25099 1-326): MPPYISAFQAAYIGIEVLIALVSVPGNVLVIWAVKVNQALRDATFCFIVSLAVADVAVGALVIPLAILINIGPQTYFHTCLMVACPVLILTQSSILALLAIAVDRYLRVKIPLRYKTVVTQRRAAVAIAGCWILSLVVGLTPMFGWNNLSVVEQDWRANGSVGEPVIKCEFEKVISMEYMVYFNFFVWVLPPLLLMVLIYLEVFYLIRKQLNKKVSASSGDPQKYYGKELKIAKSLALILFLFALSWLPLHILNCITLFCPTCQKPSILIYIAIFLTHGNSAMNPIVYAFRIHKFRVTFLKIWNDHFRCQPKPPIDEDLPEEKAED
Summary of the method: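 Rat forebrain homogenate incubated 60 min at 25 °C in 50 mM Tris·HCl with 10 mM MgCl2, 0.5 nM [3H]8-cyclopentyl-1,3-dipropylxanthine and varied test compound. Nonspecific binding defined with 10 μM XAC. Separation by GF/B filtration with 3 ice-cold buffer washes, then scintillation counting. IC50 converted to Ki by Cheng–Prusoff; mean ± SEM of 2–4 experiments in duplicate.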

[5] = Small animal PET, brain uptake in rats; assay type: in vivo, rat; conditions: 11C-labelled compound; for BBB permeability: rat pilot PET study; for standard uptake value (SUV), brain uptake: rat, whole brain, 10 min after intravenous administration
Summary of the method: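 Male Wistar rats (2–3 months, 318 ± 40 g) under 2–5% isoflurane, temperature held near 36.9 °C. After a 10 min transmission scan, 20.8–37.0 MBq 11C-labelled test compound in saline infused iv (tail vein or penile catheter, 600 μL/min). 90 min dynamic list-mode microPET, template coregistration, regional time-activity curves. Test–retest (n=3) 30 min later; blocking drugs given 10 min before the second injection.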

| Ki (recombinant A2BR (human)) [nM] | Ki (A1R [1]) [nM] | Emax (A1R [2]) [%] | Ki (recombinant A2AR (human)) [nM] | Ki (recombinant A3R (human)) [nM] | Structure (SMILES) | further results |
| --- | --- | --- | --- | --- | --- | --- |
| 30 ± 2.5 | 2.9 ± 0.7 | -0.06 ± 3.3 | 35 ± 19 | 701 ± 244 | COc1ccc(-c2c(C#N)c(N)nc(SCc3cccc(C)n3)c2C#N)cc1 [22a, 2-Amino-4-(4-methoxyphenyl)-6-(((6-methylpyridin-2-yl)methyl)thio)pyridine-3,5-dicarbonitrile] | – |
| 75 ± 30 | 0.49 ± 0.06 | 16 ± 2.3 | 71 ± 25 | – | COc1cccc(-c2c(C#N)c(N)nc(SCc3cccc(C)n3)c2C#N)c1 [22b, 2-Amino-4-(3-methoxyphenyl)-6-(((6-methylpyridin-2-yl)methyl)thio)pyridine-3,5-dicarbonitrile] | Ki [3]: 52 nM; Ki [4]: 0.21 nM; inhibition at 1 µM (recombinant A3R (human)): 42 ± 11%; EC50 (A1R [2]): 1 nM |
| 24 ± 16 | 3.5 ± 1.3 | 109 ± 7.8 | 15 ± 3.1 | 74 ± 3.4 | Cc1cccc(CSc2nc(N)c(C#N)c(-c3cccc(O)c3)c2C#N)n1 [22e, 2-Amino-4-(3-hydroxyphenyl)-6-(((6-methylpyridin-2-yl)methyl)thio)pyridine-3,5-dicarbonitrile] | – |
| 1.2 ± 0.2 | 53 ± 18 | 122 ± 5.2 | 2.8 ± 0.1 | 22 ± 6.7 | CC(=O)Nc1ccc(-c2c(C#N)c(N)nc(SCc3cccc(C)n3)c2C#N)cc1 [22g, N-(4-(2-Amino-3,5-dicyano-6-(((6-methylpyridin-2-yl)methyl)thio)pyridin-4-yl)phenyl)acetamide] | – |

Further lines, the compound ahead of its results:

| Structure (SMILES) | Ki (recombinant A2BR (human)) [nM] | Ki (A1R [1]) [nM] | Emax (A1R [2]) [%] | Ki (recombinant A2AR (human)) [nM] | Ki (recombinant A3R (human)) [nM] | further results |
| --- | --- | --- | --- | --- | --- | --- |
| COc1ccc(-c2nc(SCc3cccc(C)n3)nc(N)c2C#N)cc1 [21a, 4-Amino-6-(4-methoxyphenyl)-2-(((6-methylpyridin-2-yl)methyl)thio)pyrimidine-5-carbonitrile] | 305 ± 108 | 29 ± 0.1 | -2 ± 3.5 | – | – | inhibition at 1 µM (recombinant A2AR (human)): 32 ± 2%; inhibition at 1 µM (recombinant A3R (human)): 44 ± 3% |
| COc1cccc(-c2nc(SCc3cccc(C)n3)nc(N)c2C#N)c1 [21b, 4-Amino-6-(3-methoxyphenyl)-2-(((6-methylpyridin-2-yl)methyl)thio)pyrimidine-5-carbonitrile] | – | 7.2 ± 2.4 | 3.4 ± 1.9 | – | – | inhibition at 1 µM (recombinant A2BR (human); read-out: % inhib., A2B): 35 ± 10%; inhibition at 1 µM (recombinant A2AR (human)): 46 ± 1%; inhibition at 1 µM (recombinant A3R (human)): 42 ± 11% |
| COc1ccc(-c2nc(SCc3ncc[nH]3)nc(N)c2C#N)cc1 [21c, 2-(((1H-Imidazol-2-yl)methyl)thio)-4-amino-6-(4-methoxyphenyl)pyrimidine-5-carbonitrile] | 237 ± 48 | 306 ± 17 | 1.4 ± 3.1 | – | – | inhibition at 1 µM (recombinant A3R (human)): 51 ± 5% |
| COc1cccc(-c2nc(SCc3ncc[nH]3)nc(N)c2C#N)c1 [21d, 2-(((1H-Imidazol-2-yl)methyl)thio)-4-amino-6-(3-methoxyphenyl)pyrimidine-5-carbonitrile] | 208 ± 27 | 48 ± 2.8 | 4.9 ± 3.3 | 554 ± 273 | 703 ± 50 | – |
| Cc1cccc(CSc2nc(N)c(C#N)c(-c3cccc(O)c3)n2)n1 [21e, 4-Amino-6-(3-hydroxyphenyl)-2-(((6-methylpyridin-2-yl)methyl)thio)pyrimidine-5-carbonitrile] | 126 ± 12 | 18 ± 2.1 | 18 ± 3.3 | 93 ± 63 | 79 ± 9.4 | – |
| N#Cc1c(N)nc(SCc2ncc[nH]2)nc1-c1cccc(O)c1 [21f, 2-(((1H-Imidazol-2-yl)methyl)thio)-4-amino-6-(3-hydroxyphenyl)pyrimidine-5-carbonitrile] | 38 ± 7.3 | 110 ± 31 | 41 ± 6.1 | 96 ± 13.3 | 112 ± 14 | – |
| CSc1nc(N)c(C#N)c(-c2ccc(NC(C)=O)cc2)c1C#N [compound 12, N-(4-(2-Amino-3,5-dicyano-6-(methylthio)pyridin-4-yl)phenyl)acetamide] | – | – | – | – | – | BBB permeability [5]: poor BBB permeability |
| CSc1nc(N)c(C#N)c(-c2ccc(NC(C)=O)cc2)n1 [compound 13, N-(4-(6-Amino-5-cyano-2-(methylthio)pyrimidin-4-yl)phenyl)acetamide] | – | – | – | – | – | BBB permeability [5]: poor BBB permeability |
| COc1ccc(-c2c(C#N)c(N)nc(SC)c2C#N)cc1 [compound 14, 2-Amino-4-(4-methoxyphenyl)-6-(methylthio)pyridine-3,5-dicarbonitrile] | – | – | – | – | – | standard uptake value (SUV), brain uptake [5]: ~ 3 g/mL |
| COc1ccc(-c2nc(SC)nc(N)c2C#N)cc1 [compound 15, 4-Amino-6-(4-methoxyphenyl)-2-(methylthio)pyrimidine-5-carbonitrile] | – | – | – | – | – | standard uptake value (SUV), brain uptake [5]: ~ 3 g/mL |
